{"data": "Measurements pooled from the literature", "CDK4": "Cyclin-dependent kinase 4 (CDK4, Homo sapiens, UniProt P11802)", "note": "Protocols differ between the studies behind these lines."}
{"Structure (SMILES)": "Cc1nn(C)cc1-c1nc2c(N3CCN(Cc4ccc(Cl)cc4)CC3)c(Cl)cnc2[nH]1", "target": "Serine/threonine-protein kinase MRCK beta (CDC42BPB, Homo sapiens, UniProt Q9Y5S2)", "assay": "binding, competition with immobilised ligand", "conditions": "1 µM", "measurement": "remaining binding", "result": "55%"}
{"Structure (SMILES)": "Nc1ncc(-c2nc(N3CCOCC3)nc(N3CCOCC3)n2)c(C(F)F)n1", "target": "Fibroblast growth factor receptor 3 (FGFR3, Homo sapiens, UniProt P22607, G697C)", "assay": "cell-free assay, competition with immobilised ligand", "conditions": "10 µM", "measurement": "remaining binding", "result": "83%"}
{"Structure (SMILES)": "Clc1cccc(-c2c[nH]c3nccc(N4CCOCC4)c23)c1", "target": "Serine/threonine-protein kinase 3 (STK3, Homo sapiens, UniProt Q13188)", "assay": "thermal stability, DSF", "measurement": "ΔTm", "result": "> 7.4 °C"}
{"Structure (SMILES)": "C#Cc1n[nH]c2c(-c3cn([C@@H](C)c4ccccn4)c(=O)[nH]c3=O)cc(F)cc12", "target": "Tyrosine-protein kinase Fes/Fps (FES, Homo sapiens, UniProt P07332)", "assay": "enzyme activity, inhibitor", "conditions": "0.1 µM", "measurement": "inhibition", "result": "10%"}
{"Structure (SMILES)": "CCOC(=O)[C@H]1Cc2c(cc([N+](=O)[O-])cc2[N+](=O)[O-])[C@H](O)[C@]12C(=O)Nc1ccc(F)cc12", "target": "CDK4", "assay": "cell-free assay, inhibitor, TR-FRET", "conditions": "1 µM", "measurement": "inhibition", "result": "32.6%"}
{"Structure (SMILES)": "COc1ncccc1-c1cnn2ccc(N3CCN(C(=O)OC(C)C)CC3)nc12", "target": "Myosin-IIIb (MYO3B, Homo sapiens, UniProt Q8WXR4)", "assay": "binding, competition with immobilised ligand", "conditions": "1 µM", "measurement": "remaining binding", "result": "100%"}
{"Structure (SMILES)": "CCOC(=O)[C@H]1Cc2c(cc([N+](=O)[O-])cc2[N+](=O)[O-])[C@@H](O)[C@@]12C(=O)Nc1ccc([N+](=O)[O-])cc12", "target": "CDK4", "assay": "cell-free assay, inhibitor, TR-FRET", "conditions": "1 µM", "measurement": "inhibition", "result": "42.8%"}
{"Structure (SMILES)": "COC(=O)[C@H](CCCNC(=N)N)NC(=O)c1ccccc1", "target": "Protein-arginine deiminase type-3 (PADI3, Homo sapiens, UniProt Q9ULW8)", "assay": "enzyme activity, substrate", "measurement": "Km", "result": "10.8 mM"}
{"Structure (SMILES)": "COCCCOc1cc(C[C@@H](C[C@H](N)[C@@H](O)C[C@H](C(=O)NCC(C)(C)C(N)=O)C(C)C)C(C)C)ccc1OC", "target": "Renin (REN, Homo sapiens, UniProt P00797)", "assay": "enzyme activity, inhibitor", "conditions": "10 nM", "measurement": "inhibition", "result": "70%"}
{"Structure (SMILES)": "CCOC(=O)[C@H]1Cc2c(cc([N+](=O)[O-])cc2[N+](=O)[O-])[C@H](O)[C@]12C(=O)Nc1c(F)cccc12", "target": "CDK4", "assay": "cell-free assay, inhibitor, TR-FRET", "conditions": "1 µM", "measurement": "inhibition", "result": "32.6%"}
